How the values were obtained:
[1] = target: BMP-2-inducible protein kinase (Homo sapiens) (UniProt Q9NSY1); experiment: Inhibition of BIKE at 1 uM
Summary of the method: (§1)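 Ambit KINOMEscan screen at a single concentration across a 250–400 kinase panel, recorded as percent inhibition. Selectivity was expressed as S(90), the fraction of kinases inhibited >90%.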

[2] = target: Serine/threonine-protein kinase 33 (Homo sapiens) (UniProt Q9BYT3); experiment: Inhibition of STK33 at 1 uM
[3] = target: Serine/threonine-protein kinase SIK1 (Homo sapiens) (UniProt P57059); experiment: Inhibition of SIK at 1 uM
[4] = target: MAP kinase-interacting serine/threonine-protein kinase 1 (Homo sapiens) (UniProt Q9BUB5); experiment: Inhibition of MKNK1 at 1 uM
[5] = target: Death-associated protein kinase 1 (Homo sapiens) (UniProt P53355); experiment: Inhibition of DAPK1 at 1 uM
Summary of the method: (§2)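 Single-concentration screen using Ambit Bioscience KINOMEscan technology across a panel of 250–400 kinases. Per-kinase inhibition from this screen was summarized as S(90), the fraction of kinases inhibited by more than 90%.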

[6] = target: Death-associated protein kinase 3 (Homo sapiens) (UniProt O43293); experiment: Inhibition of DAPK3 at 1 uM; summary of the method: as §2
[7] = target: T1, Tyrosine-protein kinase ITK/TSK (Homo sapiens) (UniProt Q08881); experiment: Inhibition of ITK at 1 uM
T1 sequence (whole entry): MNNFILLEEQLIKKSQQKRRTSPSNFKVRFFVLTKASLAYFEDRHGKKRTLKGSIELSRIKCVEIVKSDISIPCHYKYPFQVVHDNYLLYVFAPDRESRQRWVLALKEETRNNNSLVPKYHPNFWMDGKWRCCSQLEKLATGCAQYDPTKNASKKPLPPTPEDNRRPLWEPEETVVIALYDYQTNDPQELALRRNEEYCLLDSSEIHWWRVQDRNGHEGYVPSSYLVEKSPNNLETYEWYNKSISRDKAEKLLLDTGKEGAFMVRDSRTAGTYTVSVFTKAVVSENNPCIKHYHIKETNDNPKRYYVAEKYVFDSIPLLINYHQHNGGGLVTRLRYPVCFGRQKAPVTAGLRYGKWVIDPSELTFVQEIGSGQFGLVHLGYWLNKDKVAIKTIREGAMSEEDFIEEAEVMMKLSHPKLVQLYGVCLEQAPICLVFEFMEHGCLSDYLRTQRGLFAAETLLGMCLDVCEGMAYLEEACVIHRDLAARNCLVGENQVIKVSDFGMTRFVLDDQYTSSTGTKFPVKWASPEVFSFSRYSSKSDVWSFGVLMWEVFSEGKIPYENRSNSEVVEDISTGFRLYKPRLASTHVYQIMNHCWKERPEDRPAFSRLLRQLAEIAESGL
Summary of the method: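 Single-concentration screen on the Ambit KINOMEscan platform, run against a panel of 250–400 kinases. Per-kinase inhibition was also summarized as S(90), the fraction of kinases inhibited by more than 90%.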

[8] = target: Calcium/calmodulin-dependent protein kinase type II subunit delta (Homo sapiens) (UniProt Q13557); experiment: Inhibition of CAMK2D at 1 uM; summary of the method: as §1
[9] = target: Serine/threonine-protein kinase 25 (Homo sapiens) (UniProt O00506); experiment: Inhibition of YSK1 at 1 uM
[10] = target: T2, Cyclin-dependent kinase 11A (Homo sapiens) (UniProt Q9UQ88); experiment: Inhibition of CDC2L2 at 1 uM
T2 sequence (whole entry): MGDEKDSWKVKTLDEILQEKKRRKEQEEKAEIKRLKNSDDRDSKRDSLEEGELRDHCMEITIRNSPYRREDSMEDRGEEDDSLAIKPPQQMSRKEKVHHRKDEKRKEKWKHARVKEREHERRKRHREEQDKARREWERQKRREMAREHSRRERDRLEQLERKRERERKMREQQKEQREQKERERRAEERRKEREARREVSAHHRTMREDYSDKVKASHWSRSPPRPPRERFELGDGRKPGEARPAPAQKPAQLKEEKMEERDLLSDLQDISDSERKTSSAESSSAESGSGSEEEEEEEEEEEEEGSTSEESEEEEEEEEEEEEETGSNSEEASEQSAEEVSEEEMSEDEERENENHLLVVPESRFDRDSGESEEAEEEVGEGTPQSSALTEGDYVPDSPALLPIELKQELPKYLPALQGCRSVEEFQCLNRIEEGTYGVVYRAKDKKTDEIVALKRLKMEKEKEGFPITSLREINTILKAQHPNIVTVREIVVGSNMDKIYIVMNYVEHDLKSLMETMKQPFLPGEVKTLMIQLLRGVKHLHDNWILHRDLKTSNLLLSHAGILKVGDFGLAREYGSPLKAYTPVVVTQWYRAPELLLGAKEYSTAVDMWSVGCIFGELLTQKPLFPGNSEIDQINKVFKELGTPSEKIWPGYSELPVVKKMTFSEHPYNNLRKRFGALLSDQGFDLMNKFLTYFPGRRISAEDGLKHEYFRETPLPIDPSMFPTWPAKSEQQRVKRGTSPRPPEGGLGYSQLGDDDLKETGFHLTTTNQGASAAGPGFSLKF

[11] = target: Casein kinase I isoform delta (Homo sapiens) (UniProt P48730); experiment: Inhibition of CSNK1D at 1 uM; summary of the method: as §2

Measured: inhibition

Sequence of BMP-2-inducible protein kinase (Homo sapiens) (Q9NSY1 whole entry, looked up): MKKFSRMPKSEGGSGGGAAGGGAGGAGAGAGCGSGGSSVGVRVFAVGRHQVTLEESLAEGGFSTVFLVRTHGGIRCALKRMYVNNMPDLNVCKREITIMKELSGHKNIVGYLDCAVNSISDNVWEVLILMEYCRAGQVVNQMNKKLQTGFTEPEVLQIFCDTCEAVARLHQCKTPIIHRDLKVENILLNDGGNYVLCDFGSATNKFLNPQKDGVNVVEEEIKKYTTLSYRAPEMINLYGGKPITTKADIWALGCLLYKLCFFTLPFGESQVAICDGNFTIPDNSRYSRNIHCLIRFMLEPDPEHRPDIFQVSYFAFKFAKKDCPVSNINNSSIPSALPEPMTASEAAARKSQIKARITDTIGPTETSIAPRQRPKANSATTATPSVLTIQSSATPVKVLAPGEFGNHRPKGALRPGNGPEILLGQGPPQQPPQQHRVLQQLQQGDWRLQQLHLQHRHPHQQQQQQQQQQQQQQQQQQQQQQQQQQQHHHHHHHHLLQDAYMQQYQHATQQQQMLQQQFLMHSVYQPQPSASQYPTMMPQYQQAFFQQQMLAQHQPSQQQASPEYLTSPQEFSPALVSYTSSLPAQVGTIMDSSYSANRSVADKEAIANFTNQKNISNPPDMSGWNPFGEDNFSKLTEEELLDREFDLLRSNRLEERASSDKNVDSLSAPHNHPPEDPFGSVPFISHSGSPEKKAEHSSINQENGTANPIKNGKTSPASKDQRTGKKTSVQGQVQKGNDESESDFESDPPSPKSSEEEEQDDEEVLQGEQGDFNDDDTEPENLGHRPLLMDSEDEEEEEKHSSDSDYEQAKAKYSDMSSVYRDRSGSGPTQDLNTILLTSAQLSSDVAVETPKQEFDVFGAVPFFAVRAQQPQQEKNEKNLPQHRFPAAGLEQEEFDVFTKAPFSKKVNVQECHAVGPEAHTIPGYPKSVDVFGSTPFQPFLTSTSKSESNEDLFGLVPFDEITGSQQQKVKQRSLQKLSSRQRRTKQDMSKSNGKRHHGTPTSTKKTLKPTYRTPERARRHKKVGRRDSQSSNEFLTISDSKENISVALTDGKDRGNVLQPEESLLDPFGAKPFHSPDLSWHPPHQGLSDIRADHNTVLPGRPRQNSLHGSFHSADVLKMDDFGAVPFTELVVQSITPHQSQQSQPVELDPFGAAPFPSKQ
Sequence of Casein kinase I isoform delta (Homo sapiens) (P48730 whole entry, looked up, canonical isoform): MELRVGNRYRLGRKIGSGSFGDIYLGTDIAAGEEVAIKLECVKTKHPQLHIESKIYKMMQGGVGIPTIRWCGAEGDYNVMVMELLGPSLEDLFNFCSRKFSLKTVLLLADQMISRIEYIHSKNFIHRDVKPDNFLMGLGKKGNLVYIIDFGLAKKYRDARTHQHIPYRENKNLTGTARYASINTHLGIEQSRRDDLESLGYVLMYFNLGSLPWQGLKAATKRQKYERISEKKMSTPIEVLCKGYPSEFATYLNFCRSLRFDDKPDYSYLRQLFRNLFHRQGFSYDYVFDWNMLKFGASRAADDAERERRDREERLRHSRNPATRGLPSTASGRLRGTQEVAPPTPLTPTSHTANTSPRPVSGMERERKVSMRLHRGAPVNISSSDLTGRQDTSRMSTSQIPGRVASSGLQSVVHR
Sequence of Death-associated protein kinase 3 (Homo sapiens) (O43293 whole entry, looked up): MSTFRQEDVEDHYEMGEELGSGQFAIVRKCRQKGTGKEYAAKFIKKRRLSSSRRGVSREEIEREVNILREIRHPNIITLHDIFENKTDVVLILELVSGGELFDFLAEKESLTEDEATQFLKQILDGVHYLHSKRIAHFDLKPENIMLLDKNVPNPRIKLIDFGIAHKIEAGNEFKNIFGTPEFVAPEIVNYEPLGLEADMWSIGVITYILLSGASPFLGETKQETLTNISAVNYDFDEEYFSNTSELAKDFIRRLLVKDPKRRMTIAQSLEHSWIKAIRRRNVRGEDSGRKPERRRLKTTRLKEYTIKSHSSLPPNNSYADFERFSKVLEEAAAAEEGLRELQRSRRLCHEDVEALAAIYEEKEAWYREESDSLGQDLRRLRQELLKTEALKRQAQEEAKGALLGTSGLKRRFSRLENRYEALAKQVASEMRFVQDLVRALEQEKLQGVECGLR
Sequence of MAP kinase-interacting serine/threonine-protein kinase 1 (Homo sapiens) (Q9BUB5 whole entry, looked up): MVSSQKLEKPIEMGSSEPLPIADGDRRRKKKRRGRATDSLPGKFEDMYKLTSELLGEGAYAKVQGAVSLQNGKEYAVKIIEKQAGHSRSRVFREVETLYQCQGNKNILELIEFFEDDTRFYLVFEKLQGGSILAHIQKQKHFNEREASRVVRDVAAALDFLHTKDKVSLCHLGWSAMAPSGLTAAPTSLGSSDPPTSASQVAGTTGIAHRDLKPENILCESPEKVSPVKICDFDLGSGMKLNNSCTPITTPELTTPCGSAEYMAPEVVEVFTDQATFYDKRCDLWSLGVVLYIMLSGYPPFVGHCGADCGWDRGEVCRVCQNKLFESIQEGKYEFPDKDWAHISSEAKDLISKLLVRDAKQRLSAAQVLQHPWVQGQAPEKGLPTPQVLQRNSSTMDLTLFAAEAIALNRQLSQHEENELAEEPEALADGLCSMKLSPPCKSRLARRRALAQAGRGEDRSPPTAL
Sequence of Serine/threonine-protein kinase 25 (Homo sapiens) (O00506 whole entry, looked up): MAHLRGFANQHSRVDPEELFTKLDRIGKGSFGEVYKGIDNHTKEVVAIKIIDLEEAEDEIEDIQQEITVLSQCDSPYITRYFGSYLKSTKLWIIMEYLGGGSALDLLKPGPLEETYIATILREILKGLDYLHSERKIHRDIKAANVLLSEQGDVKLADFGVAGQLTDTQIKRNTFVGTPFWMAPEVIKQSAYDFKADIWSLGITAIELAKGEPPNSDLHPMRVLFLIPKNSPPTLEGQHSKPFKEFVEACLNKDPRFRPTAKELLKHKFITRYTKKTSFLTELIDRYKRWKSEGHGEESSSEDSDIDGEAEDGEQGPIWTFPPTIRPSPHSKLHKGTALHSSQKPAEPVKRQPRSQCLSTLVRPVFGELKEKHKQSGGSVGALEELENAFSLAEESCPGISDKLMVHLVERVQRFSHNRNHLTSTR
Sequence of Death-associated protein kinase 1 (Homo sapiens) (P53355 whole entry, looked up): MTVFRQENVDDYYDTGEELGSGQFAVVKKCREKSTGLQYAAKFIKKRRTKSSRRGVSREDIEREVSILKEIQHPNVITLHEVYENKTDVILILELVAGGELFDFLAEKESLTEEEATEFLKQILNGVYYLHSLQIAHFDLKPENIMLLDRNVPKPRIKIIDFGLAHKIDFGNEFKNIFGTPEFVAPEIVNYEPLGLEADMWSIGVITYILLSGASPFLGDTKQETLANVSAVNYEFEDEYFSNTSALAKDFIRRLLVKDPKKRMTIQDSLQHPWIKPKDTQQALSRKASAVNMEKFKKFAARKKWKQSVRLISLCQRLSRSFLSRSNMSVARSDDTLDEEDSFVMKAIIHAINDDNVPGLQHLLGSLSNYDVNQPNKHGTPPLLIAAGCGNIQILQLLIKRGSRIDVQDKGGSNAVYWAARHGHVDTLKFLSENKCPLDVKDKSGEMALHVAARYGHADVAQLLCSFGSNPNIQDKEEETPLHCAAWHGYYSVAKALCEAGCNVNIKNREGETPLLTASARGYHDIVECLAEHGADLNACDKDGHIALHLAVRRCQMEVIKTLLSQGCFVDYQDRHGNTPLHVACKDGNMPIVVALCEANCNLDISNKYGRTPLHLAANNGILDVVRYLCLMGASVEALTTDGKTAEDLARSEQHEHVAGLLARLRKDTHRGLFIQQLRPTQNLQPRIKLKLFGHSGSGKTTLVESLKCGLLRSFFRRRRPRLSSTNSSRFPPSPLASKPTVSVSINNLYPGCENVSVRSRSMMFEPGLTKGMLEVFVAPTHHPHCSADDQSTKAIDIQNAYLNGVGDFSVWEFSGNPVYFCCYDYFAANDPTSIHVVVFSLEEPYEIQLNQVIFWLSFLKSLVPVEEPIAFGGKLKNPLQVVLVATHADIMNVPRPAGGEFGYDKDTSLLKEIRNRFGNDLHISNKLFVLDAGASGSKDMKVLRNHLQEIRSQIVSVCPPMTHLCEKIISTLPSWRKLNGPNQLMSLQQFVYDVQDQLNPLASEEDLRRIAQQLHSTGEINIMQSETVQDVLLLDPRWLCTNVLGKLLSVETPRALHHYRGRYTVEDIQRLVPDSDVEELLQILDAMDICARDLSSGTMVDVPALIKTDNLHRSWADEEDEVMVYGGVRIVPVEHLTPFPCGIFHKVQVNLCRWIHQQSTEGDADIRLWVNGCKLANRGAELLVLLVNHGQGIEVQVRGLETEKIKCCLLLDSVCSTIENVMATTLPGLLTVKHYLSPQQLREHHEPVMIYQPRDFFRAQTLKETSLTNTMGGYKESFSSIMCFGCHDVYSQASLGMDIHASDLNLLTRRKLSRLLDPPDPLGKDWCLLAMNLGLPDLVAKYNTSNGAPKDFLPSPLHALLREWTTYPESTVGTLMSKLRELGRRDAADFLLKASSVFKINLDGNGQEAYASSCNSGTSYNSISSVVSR
Sequence of Calcium/calmodulin-dependent protein kinase type II subunit delta (Homo sapiens) (Q13557 whole entry): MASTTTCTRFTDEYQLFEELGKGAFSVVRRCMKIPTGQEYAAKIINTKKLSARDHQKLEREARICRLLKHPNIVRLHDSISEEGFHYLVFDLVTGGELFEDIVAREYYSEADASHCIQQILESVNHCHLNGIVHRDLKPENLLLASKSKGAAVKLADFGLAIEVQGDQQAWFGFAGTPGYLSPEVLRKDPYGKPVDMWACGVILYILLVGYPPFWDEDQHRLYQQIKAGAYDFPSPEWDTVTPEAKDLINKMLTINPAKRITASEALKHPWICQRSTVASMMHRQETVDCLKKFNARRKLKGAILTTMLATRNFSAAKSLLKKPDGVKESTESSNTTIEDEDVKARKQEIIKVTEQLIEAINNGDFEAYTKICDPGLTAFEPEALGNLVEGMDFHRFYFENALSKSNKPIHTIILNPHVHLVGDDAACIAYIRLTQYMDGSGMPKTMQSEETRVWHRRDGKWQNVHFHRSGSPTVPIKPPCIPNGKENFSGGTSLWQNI

CN1CCN(c2ccc(-c3cnc4c(c3)N(Cc3cc(F)ccc3F)CCN4)cn2)CC1
< 50%: all assays above

CC(=O)N1CCN(c2cc(-c3cnc4c(c3)N(Cc3cc(Cl)ccc3C(F)(F)F)CCN4)ccn2)CC1
< 50%: all assays above

CN1CCN(c2ccc(-c3cnc4c(c3)N(Cc3c(F)ccc(F)c3Cl)CCN4)cn2)CC1
< 50%: all assays above

FC(F)(F)c1ccc(Cl)cc1CN1CCNc2ncc(-c3ccnc(N4CCNCC4)c3)cc21
< 50%: all assays above

CN1CCN(c2ccc(-c3cnc4c(c3)N(Cc3cc(Cl)ccc3Cl)CCN4)cn2)CC1
< 50%: all assays above

O=C(c1ccc(-c2cnc3c(c2)N(Cc2cc(Cl)ccc2C(F)(F)F)CCN3)cc1)N1CCC(N2CCCC2)CC1
81.6%: [3]
< 50%: [5] | [6] | [7] | [8] | [11]
79.8%: [2]
84%: [1]

O=C(O)c1ccc(-c2cnc3c(c2)N(Cc2cc(Cl)ccc2C(F)(F)F)CCN3)cc1
not listed: [2] | [4] | [9] | [10]
< 50%: all other assays above

CN1CCN(c2ccc(-c3cnc4c(c3)N(Cc3cc(Cl)ccc3C(F)(F)F)CCN4)cn2)CC1
< 50%: all assays above

O=C(c1ccc(-c2cnc3c(c2)N(Cc2cc(Cl)ccc2C(F)(F)F)CCN3)cc1)N1CCCCC1
not listed: [2] | [4] | [9] | [10]
< 50%: all other assays above

COC1CCN(C(=O)c2ccc(-c3cnc4c(c3)N(Cc3cc(Cl)ccc3C(F)(F)F)CCN4)cc2)CC1
not listed: [2] | [4] | [9] | [10]
< 50%: all other assays above

— ChEMBL document CHEMBL1165965, “Synthesis and structure-activity relationships of 1,2,3,4-tetrahydropyrido[2,3-b]pyrazines as potent and selective inhibitors of the anaplastic lymphoma kinase” (Bioorg Med Chem, 2010)
